High-throughput results (PubChem BioAssay)
Only some compounds are listed: those with a hit (about 2.5% of all), similar ones and a draw of the others.
MC4R barr agon – activates human MC4R beta-arrestin recruitment | P32245 | U2OS MC4R beta-arrestin complementation, luminescence; percent of melanotan II response, DMSO zero | activation, % at 8.9 µM | hit rate 0.98% among 360,000 | AID 540308;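 active means activation above a per-plate cutoff, the mean activation of sample wells on that plate plus 3 SD, cut at about 8% in these data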
Target sequence (P32245 whole entry, looked up): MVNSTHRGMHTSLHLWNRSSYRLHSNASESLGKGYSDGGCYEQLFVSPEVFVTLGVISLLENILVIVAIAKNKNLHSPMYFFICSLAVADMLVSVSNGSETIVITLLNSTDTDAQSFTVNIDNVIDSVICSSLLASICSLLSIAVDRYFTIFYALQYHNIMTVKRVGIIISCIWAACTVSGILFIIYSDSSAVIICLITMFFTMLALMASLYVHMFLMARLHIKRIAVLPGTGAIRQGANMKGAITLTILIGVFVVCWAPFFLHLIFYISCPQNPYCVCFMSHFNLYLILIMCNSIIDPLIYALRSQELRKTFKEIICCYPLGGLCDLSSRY
HGIII-sPLA2 inh – Blocks human group III sPLA2 activity; hit rate 0.56% among 370,000; Q9NZ20; QFRET BODIPY PC-A2 liposome hydrolysis, fluorescence; inhibition, % at 12.2 µM;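 active means inhibition above mean plus 3 SD of compounds lying within the high and low control bounds, cut at about 19% in these data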
MC4R antagonist – human MC4R antagonism in cAMP assay. MC4R-expressing cells, MTII-stimulated cAMP, LANCE TR-FRET. hit rate 0.48% among 360,000. P32245. AID 540295. inhibition, % at 6.5 µM;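 active means inhibition above its plate's cutoff, the mean of tested wells on that plate plus 3 SD, cut at about 29% in these data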
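Assay system: human MC4R-expressing U2OS cells; reagent: Melanotan II stimulation of cells; dosing: 6.5 µM single dose; timing: compound 30 min, challenge 1 h, detection 1 h; signal: TR-FRET cAMP assay; replicates: one well per compound, no replicates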
Granule exo inh – blocks lytic granule exocytosis. TALL-104 LAMP-1 surface exposure, flow cytometry; cells stimulated with thapsigargin and PMA. inhibition, % at 10 µM. hit rate 0.66% among 360,000. AID 651702;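 active means inhibition above about 55%, limit read from the data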
Bfl-1 A1 inh – inhibitors of the anti-apoptotic protein A1, read as caspase activation; MEF A1-2A-BIM cells, Caspase-Glo 3/7 luminescence, 3 h; percent of clofoctol response, vehicle zero; caspase activation, % (concentration not given with the values); hit rate 0.066% among 330,000;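 active means over half of replicate activation scores above 10%, or exactly half above 10 with the replicate mean above 10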
NTR1 agonist – NTR1 (human) agonism; P30989; NTR1-U2OS beta-arrestin-GFP spot imaging, agonist mode; activation, % at 20 µM; hit rate 0.17% among 330,000; AID 493036;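 active means activation at or above 40% of the spot to cytoplasm intensity ratio, with at least 20 cells analyzed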
sPLA2 confirm – human GIII-sPLA2 inhibition, confirmation | AID 743280 | inhibition, % at 12.2 µM | recombinant hGIII-sPLA2, BODIPY PC-A2 QFRET fluorescence | hit rate 34% among 2,000 | shares compounds with HGIII-sPLA2 inh;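 active means mean inhibition across triplicates above the hit cutoff set in the earlier primary screen, cut at about 19% in these data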
535nm interf – counter-screen for HGIII-sPLA2 inhibitors: 535nm fluorescence interference; inhibition, % at 12.2 µM; hit rate 8.5% among 2,000; BODIPY FL product fluorescence interference, QFRET; shares compounds with HGIII-sPLA2 inh;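 active means average inhibition above the solvent-only control mean plus 3 SD, cut at about 6% in these data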
BODIPY interf DR – interferes with 535nm fluorescence in dose response counter-screen. BODIPY FL product fluorescence interference, cell-free. IC50, µM. 240 tested, under 10 active. shares compounds with HGIII-sPLA2 inh;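 active means IC50 at or below 10 µM; inactive means IC50 above 10 µM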
A number is an active result; n = inactive; x = not tested or not shown.

SMILES	MC4R barr agon	HGIII-sPLA2 inh	MC4R antagonist	Granule exo inh	Bfl-1 A1 inh	NTR1 agonist	sPLA2 confirm	535nm interf	others
COc1ccc(Cn2ccnc2SCC(=O)NC2CCCC2)cc1	n	n	n	n	n	n	x	x
CN(C)c1cccc(/C=C2\CC3(OC(=O)c4ccc(Cl)cc4)CCCN2C3)c1 (stereo unspecified)	x	n	x	x	x	x	x	x
COc1ccc2c(c1)OC[C@H]1[C@H]2N2C(=O)c3cc(Cl)ccc3NC(=O)[C@@]2(C)[C@H]1c1ccccc1	n	x	n	n	n	n	x	x
COc1ccc(-c2csc3ncnc(NCCO)c23)cc1	n	n	n	n	n	n	x	x
CC1(C(=O)Nc2nc3ccc(S(C)(=O)=O)cc3s2)CC1(Cl)Cl (stereo unspecified)	n	n	n	n	n	n	x	x
O=C(c1cc(C2CC2)on1)N(C1CCCCC1)C1CCCCC1	x	n	x	x	x	x	x	x
CCOC(=O)C1CCCN1C(=O)C1(NC(C)=O)CCCC1 (stereo unspecified)	n	n	n	n	x	x	x	x
CCCOc1ccc(C(=O)NNC(=S)NC(=O)c2ccco2)cc1	n	30.5	n	n	n	n	34.0	n	BODIPY interf DR=n
O=C(OCn1nnc2ccccc2c1=O)c1cc(-c2ccccc2)nc2ccccc12	n	23	n	n	n	n	n	n
O=[N+]([O-])c1ccccc1CNC(Cc1ccccc1)c1ccccc1 (stereo unspecified)	n	24	n	n	n	n	n	n
Cc1ccc2c(c1)CCCN2C(=O)c1cc(C)on1	n	n	n	n	n	n	x	x
O=C(NC1CCCCN(Cc2cccc(Cl)c2)C1=O)c1cccs1 (stereo unspecified)	x	n	x	x	x	x	x	x
O=C(NNC(=S)NC(=O)c1ccco1)c1ccc(F)cc1	n	n	n	n	n	n	x	x
COC(=O)CCc1sc(NC2CCCCC2)nc1-c1ccc(OC)cc1	n	n	n	n	n	n	x	x
Cc1ccc(S(=O)(=O)N(C)CCCC(=O)Nc2ccccn2)cc1	n	20	n	n	n	n	n	n
Cc1ccccc1N1CCN(C(=S)c2ccccc2)CC1	n	21	n	n	n	n	n	n
O=c1[nH]nc2c3ccccc3occ1-2	x	n	x	n	x	x	x	x
C[C@H]1[C@@H](OC(=O)NCc2ccc(Cl)cc2)CC[C@@]23CCCN2C(=O)CCC[C@@H]13	x	n	x	x	x	x	x	x
CCN1CCCCC(NC(=O)c2ccc(F)c(F)c2)C1=O (stereo unspecified)	x	n	x	x	x	x	x	x
N#Cc1ccc(OCC(=O)Nc2ccc(N3CCCC3)cc2)cc1	n	21	n	n	n	n	n	n
COc1ccc(CC(=O)NCc2ccc3c(c2)cc(C)n3C)cc1	n	n	n	n	n	n	x	x
COC(=O)[C@]12C[C@H](CC(=O)NCCC(C)C)C(=O)N(Cc3cccc4ccccc34)C1=C[C@H](C(C)(C)C)O[C@@H]2C	x	n	x	x	x	x	x	x
COCC(=O)N(c1ccc(C(C)C)cc1)C1C=CS(=O)(=O)C1 (stereo unspecified)	n	19.3	n	n	n	n	n	n
COc1cccc(-c2nc(C(N)=O)c3[nH]c(=O)n(-c4cccc(Cl)c4)c3n2)c1OC	n	n	n	n	n	n	x	x
CCCn1c(=O)c2ccccc2n2c(SCCOc3ccc(C)cc3)nnc12	n	19	n	n	n	n	n	n
SMILES	MC4R barr agon	HGIII-sPLA2 inh	MC4R antagonist	Granule exo inh	Bfl-1 A1 inh	NTR1 agonist	sPLA2 confirm	535nm interf	others
C[C@H]1[C@@H](OC(=O)Nc2ccccc2F)CC[C@@]23CCCN2C(=O)CCC[C@@H]13	x	n	x	x	x	x	x	x
C/C(CC(=O)Nc1cccc(Cl)c1Cl)=N\NC(=O)C(=O)N1CCCC1	n	n	n	n	n	n	x	x
O=C(O)/C=C/c1cn(-c2ccccc2)nc1-c1ccc2c(c1)OCCO2	n	n	n	n	n	n	x	x
CC(C)OCc1c(C(=O)Nc2nccs2)oc2ccccc12	n	n	n	n	n	n	x	x
Cc1n[nH]c(=S)n1/N=C/c1ccccc1	n	21.7	n	n	n	n	21.2	n
NC(CCc1ccccc1)c1csc(NC(=O)NCCc2ccccc2)n1 (stereo unspecified)	n	n	n	n	x	x	x	x
COc1ccc(-c2c(C(=O)c3ccccc3)[nH]c(N)c2C(=O)c2ccc(Br)cc2)cc1OC	x	26	x	n	x	x	20	n
C/C(CC(C)(C)C1CCCCC1)=N\NC(N)=S	n	20	n	n	n	n	19	n
COCCCn1cc(CN2CC=CS2(=O)=O)nn1	x	21.1	x	x	x	x	n	n
S=C1NCN(C2CCCCC2)CN1CCc1ccccc1	n	22	n	n	n	n	20	n
COc1ccccc1-c1n[nH]c(=S)o1	n	n	n	n	n	n	x	x
O=C(N=C1SC2CS(=O)(=O)CC2N1Cc1ccc(Cl)cc1)C1CCCO1 (stereo unspecified)	n	n	n	n	n	n	x	x
Cn1c(CSCc2ccc(Cl)cc2)n[nH]c1=S	n	20	n	n	n	n	n	n
COc1ccc(CN2CCC(CNC(=O)Nc3ccccc3)CC2)cc1	x	n	x	x	x	x	x	x
COc1ccc(NC(=S)NC(=O)c2cccnc2)cc1	n	n	n	n	n	n	x	x
COc1ccc(NC(=S)NCc2ccc3c(c2)cc(C)n3C)cc1	n	22	n	n	n	n	n	n
O=C1C(=O)N(Cc2ccc(-c3ccc(F)nc3)cc2)c2ccc(OC(F)(F)F)cc21	x	n	x	x	x	x	x	x
O=[N+]([O-])c1ccc(Cl)c(C2Nc3cccc4cccc(c34)N2)c1	n	32	n	56	n	n	57	18
Cc1cc(-c2n[nH]c(=S)n2CC(C)C)cs1	n	20	n	n	n	n	24	n
Cn1cc(Cl)c(C(=O)NNC(=S)NCc2ccco2)n1	n	30	n	n	n	n	25	6.3
COc1cc([N+](=O)[O-])c(OC)cc1SCc1n[nH]c(=S)n1-c1ccc(C)cc1	n	19	n	n	n	n	22	n
